Activity calls are given as the source filed them. The calls are words filed in the database; no cut-off is given here.
How the values were obtained:
Oryctolagus cuniculus [1] = organism: Oryctolagus cuniculus; test: Antiprogestational activity in rabbit at 0.4 mg by anti-clauberg assay; type: functional, organism-based
Summary of the method: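 Rabbit anti-Clauberg (antiprogestational) assay: test steroid given at 20.0 mg against a progesterone challenge of 0.4 mg. Run by Mason Research Institute for the NIH Contraceptive Development Branch.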

Rattus norvegicus [2] = organism: Rattus norvegicus; test: Antiandrogenicity in male rat assessed as inhibition of increase in seminal vesicle weight using 1.2 mg testosterone at 10 mg; type: functional
Rattus norvegicus [3] = organism: Rattus norvegicus; test: Androgenicity in male rat at 10 mg; type: functional, organism-based
Rattus norvegicus [4] = organism: Rattus norvegicus; test: Antiandrogenicity in male rat assessed as inhibition of increase in ventral prostate weight using 1.2 mg testosterone at 10 mg; type: functional, Prostate gland
Rattus norvegicus [5] = organism: Rattus norvegicus; test: Antiandrogenicity in male rat assessed as inhibition of increase in levator ani weight using 1.2 mg testosterone at 10 mg; type: functional
Oryctolagus cuniculus [6] = organism: Oryctolagus cuniculus; test: Progestational activity in rabbit at 0.1 to 10 mg by clauberg assay; type: functional, organism-based
Summary of the method: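 Clauberg assay in rabbits: progestational response scored after test steroid at dose levels of 0.1, 1.0 and 10.0 mg.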

Rattus norvegicus [7] = organism: Rattus norvegicus; test: Antiandrogenicity in male rat assessed as inhibition of increase in seminal vesicle weight using 2.4 mg testosterone at 10 mg; type: functional
Rattus norvegicus [8] = organism: Rattus norvegicus; test: Androgenicity in male rat at 0.1 to 10 mg; type: functional, organism-based
Rattus norvegicus [9] = organism: Rattus norvegicus; test: Antiandrogenicity in male rat assessed as inhibition of increase in levator ani weight using 2.4 mg testosterone at 10 mg; type: functional
Rattus norvegicus [10] = organism: Rattus norvegicus; test: Antiandrogenicity in male rat assessed as inhibition of increase in ventral prostate weight using 2.4 mg testosterone at 10 mg; type: functional, Prostate gland

In the case of `CC(=O)[C@H]1CC[C@H]2[C@@H]3CCC4=CC(=O)CC[C@]4(C)[C@H]3CC[C@]12C`, the Activity (Oryctolagus cuniculus [1]) is reported as “inactive”.

For `C[C@]12CC[C@@H]3[C@H]4CCC(=O)[C@H]5C(C[C@H]3[C@@H]1CCC2=O)[C@@H]45` (stereo partly drawn), the “inhibition (INH)” value (Rattus norvegicus [2]) was less than 20%, the Activity (Rattus norvegicus [3]) was “Active” and the “inhibition (INH)” value (Rattus norvegicus [4]) was less than 20%. The “inhibition (INH)” value (Rattus norvegicus [5]) was less than 20%.

For `CC(=O)[C@H]1CC[C@H]2[C@@H]3CC4[C@@H]5[C@H]4C(=O)CC[C@]5(C)[C@H]3CC[C@]12C` (stereo partly drawn), the Activity (Oryctolagus cuniculus [6]) was “inactive”.

In the case of `CC(=O)O[C@H]1CC[C@H]2[C@@H]3CC4[C@@H]5[C@H]4C(=O)CC[C@]5(C)[C@H]3CC[C@]12C` (stereo partly drawn), the “inhibition (INH)” value (Rattus norvegicus [7]) is reported as less than 20%, the “inhibition (INH)” value (Rattus norvegicus [2]) is reported as less than 20% and the Activity (Rattus norvegicus [8]) is reported as “Active”. The “inhibition (INH)” value (Rattus norvegicus [9]) was less than 20%, the “inhibition (INH)” value (Rattus norvegicus [4]) was less than 20% and the “inhibition (INH)” value (Rattus norvegicus [10]) was less than 20%. For the same molecule, the “inhibition (INH)” value (Rattus norvegicus [5]) was less than 20%.

From ChEMBL document CHEMBL3272014, “Synthesis and biological inactivity of some 4alpha,6-cyclo steroids” (1976)
